The test system of data set [1] is Bacillus subtilis. In words: Inhibition of Bacillus subtilis cytoplasmic Walk CA domain (272 to 612 residues) autophosphorylation at 1 mM preincubated for 5 mins followed by [gamma-32P] ATP addition measured after 3 mins by SDS-PAGE based phosphor imaging method. Put shortly: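 Screen used cytoplasmic WalK fragments. 2 µM kinase in Epps buffer pH 8.5 with 20 mM MgCl2, 0.1 mM EDTA and 5% glycerol. Compound at 1 mM final in 10% DMSO, added 5 min before ATP (1 mM final including [γ-32P]ATP). Stopped with SDS loading buffer, run on SDS-PAGE, read by phosphorimaging.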

Data set [2] deals with Bacillus subtilis. In words: Inhibition of Bacillus subtilis KinA autophosphorylation.
The nature of data set [3]: Inhibition of Escherichia coli DNA gyrase supercoiling activity using relaxed pUC19 DNA as substrate after 30 mins by agarose gel electrophoresis. The essentials: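 E. coli gyrase (1 U) with 75 ng relaxed pUC19 in kit buffer with 2% DMSO. Compound at 6.25–800 µM final, ciprofloxacin as control. Incubated 30 min at 37 °C, stopped with loading dye, supercoiling read by agarose gel electrophoresis.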

In data set [4] the test system is Staphylococcus aureus. Nature of the data set: Antimicrobial activity against methicillin-resistant Staphylococcus aureus USA300 TCH1516 at 100 ug after 20 hrs by disk diffusion assay. Type of data set: functional. The following applies: USA300_TCH1516. In general terms: A growth-free zone around the sample is the usual read-out of agar diffusion tests.
Data set [5] has as its system Staphylococcus aureus. Nature of the data set: Antimicrobial activity against methicillin-resistant Staphylococcus aureus USA300 TCH1516 at 20 ug after 20 hrs by disk diffusion assay. It is filed as functional. The following applies: USA300_TCH1516.
Data set [6] in a line: Antimicrobial activity against Bacillus subtilis JH642 after 20 hrs by two fold serial broth dilution method. Type of data set: functional, Bacillus subtilis subsp. subtilis str. JH642. The essentials: (§1)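 Two-fold serial broth dilution per CLSI in LB, BHI or THB broth, (3–7) × 10⁵ cfu/mL per well, compound 0.5 to 128 µg/mL, 20 h at 37 °C. MIC is the lowest concentration with no growth. For MBC (>99.99% kill), 10 µL from wells without growth are spotted on agar and read the next day as spots with fewer than 5 colonies.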

The test system of data set [7] is Staphylococcus aureus. Nature of the data set: Antimicrobial activity against methicillin-resistant Staphylococcus aureus USA300 TCH1516 after 20 hrs by two fold serial broth dilution method. Type of data set: functional. The following applies: USA300_TCH1516, 20 h. Put shortly: as §1
(Dilution methods test growth across graded concentrations, often in twofold steps.)

For data set [8], the system named is Bacillus anthracis. In words: Antimicrobial activity against Bacillus anthracis 34F2 after 20 hrs by two fold serial broth dilution method. Conditions: 34F2, 20 h. It is filed as functional. The essentials:
as §1

Data set [9] in a line: Antimicrobial activity against Streptococcus pyogenes M1 GAS 5448 after 20 hrs by two fold serial broth dilution method. It is filed as functional. Conditions: Streptococcus pyogenes, 5448, 20 h. Put shortly:
(§2)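 2-fold serial broth dilution per CLSI in LB, BHI or THB; inoculum (3–7) × 10⁵ cfu/mL; compound 0.5 to 128 µg/mL; 20 h at 37 °C. MIC taken as lowest concentration with no visible growth. For MBC (>99.99% kill), 10 µL from wells without growth spotted on agar; read next day as spots with fewer than 5 colonies.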

The subject of data set [10] is Streptococcus agalactiae. Nature of the data set: Antimicrobial activity against Streptococcus agalactiae COH1 GBS after 20 hrs by two fold serial broth dilution method. Type of data set: functional. The essentials:
as §2

Data set [11] has as its system Listeria monocytogenes. In words: Antimicrobial activity against Listeria monocytogenes 10403S after 20 hrs by two fold serial broth dilution method. Type of data set: functional. Put shortly: as §2
Data set [12] relates to Enterococcus faecalis. Nature of the data set: Antimicrobial activity against Enterococcus faecalis V583 after 20 hrs by two fold serial broth dilution method. Conditions: V583, 20 h. Type of data set: functional. Put shortly:
as §2

The nature of data set [13]: Bactericidal activity against Streptococcus pyogenes M1 GAS 5448 after 20 hrs by two fold serial broth dilution method. Type of data set: functional. Put shortly:
as §2

Data set [14] deals with Streptococcus agalactiae. In words: Bactericidal activity against Streptococcus agalactiae COH1 GBS after 20 hrs by two fold serial broth dilution method. It is filed as functional. Put shortly: as §2
The test system of data set [15] is Escherichia coli. Nature of the data set: Bactericidal activity against Escherichia coli MG1655 after 20 hrs by two fold serial broth dilution method. Type of data set: functional, K-12 substr. MG1655. Put shortly:
as §1

The test system of data set [16] is Bacillus subtilis subsp. subtilis str. JH642. In words: Bactericidal activity against Bacillus subtilis JH642 assessed as clearing of bacterial culture at 50 ug/ml upto 9 hrs. Type of data set: functional. The essentials:
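B. subtilis JH642 grown overnight in LB, diluted into 20 mL LB at OD600 0.05, grown at 37 °C. Compound added at OD600 0.5–0.6. OD600 followed before and after addition over several hours. Vancomycin served as bactericidal control and chloramphenicol as bacteriostatic control.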

The nature of data set [17]: Hemolytic activity against sheep RBC upto 1 mM after 45 mins. Type of data set: ADME, cell-based, Ovis aries. Conditions: erythrocyte, 0.75 h. The essentials: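 Sheep RBCs washed three times in PBS. Reactions held 2% (v/v) RBC, 10% DMSO and 1 mM compound, incubated 45 min at 37 °C with shaking at 100 rpm. No-compound control and H2O (100% lysis) control included. RBCs then removed by centrifugation at 900g, 4 °C.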

For data set [18], the system named is Escherichia coli. In words: Inhibition of histidine kinase in amoxicillin-resistant Escherichia coli isolate G28 harboring beta-lactamase assessed as adjuvant activity for restoration of amoxicillin induced antibacterial activity by measuring amoxicillin MIC at 50 ug/ml by broth microdilution method (reference value: >16 ug/ml). Put shortly:
(§3)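 Clinical resistant isolates and quality control strains (S. aureus ATCC 29213, E. coli ATCC 25922) are tested by EUCAST broth microdilution with a 10⁶ bacteria/mL inoculum, in triplicate, with or without a fixed adjuvant concentration. For MBC, the MIC dilution and at least two more concentrated dilutions are plated and CFU/mL counted.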

Data set [19] concerns Escherichia coli. In words: Inhibition of histidine kinase in cephalosporin-resistant/ESBL producing Escherichia coli isolate ARS 108 assessed as adjuvant activity for restoration of amoxicillin induced bactericidal activity by measuring amoxicillin MBC at 50 ug/ml by broth microdilution method (reference value: >16 ug/ml). The essentials: as §3
Data set [20] relates to Escherichia coli. Nature of the data set: Inhibition of histidine kinase in cephalosporin-resistant/ESBL producing Escherichia coli isolate ARS 108 assessed as adjuvant activity for restoration of cefotaxime induced bactericidal activity by measuring cefotaxime MBC at 50 ug/ml by broth microdilution method (reference value: >8 ug/ml). Put shortly:
as §3

The test system of data set [21] is Staphylococcus aureus. In words: Inhibition of histidine kinase in methicillin-resistant Staphylococcus aureus isolate C1BP13 assessed as adjuvant activity for restoration of cloxacillin induced bactericidal activity by measuring cloxacillin MBC at 50 ug/ml by broth microdilution method (reference value: >8 ug/ml). Put shortly: as §3
Data set [22] relates to Staphylococcus aureus. Nature of the data set: Inhibition of histidine kinase in penicillin G-resistant/penicillinase producing Staphylococcus aureus isolate C1P15 assessed as adjuvant activity for restoration of penicillin G induced bactericidal activity by measuring penicillin G MBC at 50 ug/ml by broth microdilution method (reference value: >8 ug/ml). Put shortly:
as §3

The subject of data set [23] is Staphylococcus aureus. In words: Inhibition of histidine kinase in methicillin-resistant Staphylococcus aureus isolate C1BP13 assessed as adjuvant activity for restoration of penicillin G induced bactericidal activity by measuring penicillin G MBC at 50 ug/ml by broth microdilution method (reference value: >8 ug/ml). The essentials:
as §3

Data set [24] has as its system Staphylococcus aureus. Nature of the data set: Bactericidal activity against methicillin-resistant Staphylococcus aureus USA300 TCH1516 at 50 ug/ml upto 9 hrs. The following applies: USA300_TCH1516. Type of data set: functional. The essentials: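 Culture inoculated at OD600 0.05 and grown until OD600 reaches 0.5–0.6, when additives are added; chloramphenicol and vancomycin serve as controls. OD600 is followed before and after addition for several hours. For S. aureus the assay uses fewer time points and a smaller volume.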

pIC50: −log10 of the molar value. ≈ marks a conversion by molar mass, not a printed value. Calls of active or inactive are those of the source. The rule behind the calls is not given here. Some results are limits rather than exact numbers.

As usually defined, the pIC50 is the IC50 on a negative log10 scale, so that one unit is a factor of ten. As to `O=[N+]([O-])c1ccc(-c2ccccc2O)s1`, the inhibition entry in data set [1] and in data set [2] was “Active” each time. Moreover, in data set [3], the pIC50 was ≤ 3.40. In addition, the outcome in data set [4], in data set [5], in data set [16] and in [24] was Active. Further, the MIC in data set [6] is 7 µg/mL (≈ 31.6 µM); in data set [7] it was 16 µg/mL (≈ 72.3 µM); in data set [8], 7 µg/mL (≈ 31.6 µM); in data set [9], 10 µg/mL (≈ 45.2 µM); in data set [10], 16 µg/mL (≈ 72.3 µM); in data set [11] it was 10 µg/mL (≈ 45.2 µM). Moreover, the MIC in [12] turned out to be 32 µg/mL (≈ 145 µM); in data set [18] it was 0.03 µg/mL. For the same molecule, the MBC99.99 is 32 µg/mL (≈ 145 µM) in data set [13], >32 µg/mL in data set [14] and 32 µg/mL (≈ 145 µM) in data set [15]. The Activity entry in data set [17] was “Non-Toxic”. Further, the MBC in data set [19] is > 16 µg/mL; in data set [20], > 8 µg/mL; in data set [21], > 8 µg/mL; in data set [22] it was 2 µg/mL; in [23], 4 µg/mL.

(Values after ChEMBL document CHEMBL3860044, “The Rational Design, Synthesis, and Antimicrobial Properties of Thiophene Derivatives That Inhibit Bacterial Histidine Kinases” (J Med Chem, 2016).)
